The source of these data is PMC11384490 (Translational Lung Cancer Research, 2024).

Data set [1] has as its system A549 subcutaneous tumors. The experiment in a line: NIRF imaging and biodistribution in NSCLC subcutaneous tumor mouse model. It is filed as in vivo, BALB/c nude mice. In outline: (§1)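 A549 cells in 100 µL PBS were injected subcutaneously into the left armpit of isoflurane-anaesthetised BALB/c nude mice, and tumours were sized by caliper (V=a2bπ/2). At about 100 mm3, mice (n=3) got the test compound (10 nmol) by tail vein. IVIS imaging ran from 1 h to several days, and tumour-to-background ratio was calculated. At 96 h, organs were excised, imaged, and organ-to-muscle fluorescence ratios averaged over 3 mice.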

Experiment in data set [2]: as above
It is filed as in vivo, BALB/c nude mice. To be noted: mouse, in vivo, iv, 10 nmol. In short, it runs like this:
as §1

Data set [3] in a line: Water solubility. In kind it is physicochemical. To be noted: result in words.
Data set [4] concerns orthotopic LLC pulmonary xenografts. Put plainly: Orthotopic pulmonary LLC tumor imaging and boundary analysis. In kind it is in vivo, C57BL/6 mice.
Data set [5] concerns 4T1 lung metastatic nodules. Put plainly: Imaging of experimental lung metastasis model. To be noted: iRGD-ZW800 10 nmol, 4 h vs ICG 100 nmol, 24 h; result in words. It is filed as in vivo, Balb/c mouse. In short, it runs like this:
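Balb/c mice received 4T1 cells by tail vein and were observed weekly. After four weeks, the test compound (10 nmol) was given by tail vein. The chest was opened 4 h later and the lungs were imaged with an intraoperative NIRF imager. Control mice got ICG (100 nmol) and were imaged the same way after 24 h.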

SMILES strings stand for the structures.

As for `CC1(C)C(/C=C/C2=C(Oc3ccc(CCC(=O)N[C@H]4CSSC[C@@H](C(=O)O)NC(=O)[C@H](CC(=O)O)NC(=O)[C@@H]5CCCN5C(=O)CNC(=O)[C@H](CCCCN)NC(=O)[C@H](CC(=O)O)NC(=O)CNC(=O)[C@H](CCCNC(=N)N)NC4=O)cc3)C(=C/C=C3/N(CCC[N+](C)(C)C)c4ccc(S(=O)(=O)O)cc4C3(C)C)/CCC2)=[N+](CCC[N+](C)(C)C)c2ccc(S(=O)(=O)O)cc21` [iRGD-ZW800], in data set [1] (10 nmol per animal via tail vein, peak 96 h after injection, IVIS imaging, n=3), the “peak tumor-to-background ratio (TBRmax)” value is listed as 4.3±1.04. Besides, the “Fluorescence intensity ratio Sp/M (spleen/muscle)” value in data set [1] (ex vivo organs, 96 h after 10 nmol i.v., AVG of 3 mice, SD 0.19) worked out at 0.85. For the same compound, the “Fluorescence intensity ratio In/M (intestine/muscle)” value in data set [1] (ex vivo organs, 96 h after 10 nmol i.v., AVG of 3 mice, SD 0.58) amounted to 1.43. Further, in data set [1] (ex vivo organs, 96 h after 10 nmol i.v., AVG of 3 mice, SD 0.60), the “Fluorescence intensity ratio H/M (heart/muscle)” value was 1.50. Besides, the “Fluorescence intensity ratio Ki/M (kidney/muscle)” value in data set [1] (ex vivo organs, 96 h after 10 nmol i.v., AVG of 3 mice, SD 1.64) came to 4.57. For the same compound, in data set [1] (ex vivo organs, 96 h after 10 nmol i.v., AVG of 3 mice, SD 1.85), the “Fluorescence intensity ratio St/M (stomach/muscle)” value came out at 3.67. Besides, the “Fluorescence intensity ratio Li/M (liver/muscle)” value in data set [1] (ex vivo organs, 96 h after 10 nmol i.v., AVG of 3 mice, SD 2.55) turned out to be 5.28. The “Fluorescence intensity ratio L/M (lung/muscle)” value in data set [1] (ex vivo organs, 96 h after 10 nmol i.v., AVG of 3 mice, SD 2.67) was 5.01. The “Fluorescence intensity ratio C/M (colon/muscle)” value in data set [1] (ex vivo organs, 96 h after 10 nmol i.v., AVG of 3 mice, SD 3.74) came out at 6.80. Also, the imaging window in data set [1] (in vivo, 10 nmol tail vein, imaged periodically over 6 days) is ≥ 6 days. For the same compound, the tissue to tissue ratio at 96 h in data set [2] stood at 16.6. In addition, the results for the water solubility entry in data set [3] and in data set [3] (listed as iRGD fluorescent tracer) were “good water solubility” and “highly soluble in water”, respectively. Further, the “ratio of tumor to lung fluorescence intensity” value in data set [4] (10 nmol tail vein, 24 h, FLI-10B imaging, ImageJ, standard deviation 0.18) amounted to 2.2. The tumor background ratios result in data set [4] (lung tumor imaging in C57BL/6J mice, all ratios) is “greater than 1.5”. The “detection of metastatic lung nodules compared with ICG” value in data set [5] is recorded as “superior ability to detect more nodules”.
